In PubChem BioAssay:
Results filed as inconclusive are left out.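 Rule for the calls, unless noted: active = inhibition over a set limit, the all-compound mean plus 3 SD, in both replicate runs; inconclusive = over that limit in just one replicate run; inactive = at or under that limit in both runs.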

Key:
[1] = S. cerevisiae growth inhibition in permissive medium (OD615), pilot counter-assay for S. cerevisiae lifespan shortening project, permissive growth control (AID 705;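 active = growth inhibition above 25% in both replicates, a cutoff set 3 SD above the mean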); conditions: OD615, 24 h, at 10 µM, stronger effect = higher value
In short: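 assay system = Saccharomyces cerevisiae strain carrying genetically modified DeaD replicative-lifespan system | technique = absorbance (optical density) at 615 nm | buffer or medium = permissive raffinose/galactose medium | timing = cells pre-grown 4 h, then 24 h compound exposure, 30 °C humidified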

[2] = S. cerevisiae growth inhibition in restrictive medium, OD615, pilot screen, restrictive growth control, yeast lifespan reduction project (AID 706;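 active = growth inhibition above a set limit, 3 SD over mean compound inhibition, in both replicates, cut at about 43% in these data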;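 note: modified DeaD lifespan yeast strain shifted to restrictive glucose medium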); conditions: OD615, 48 h, at 10 µM, stronger effect = higher value
In short: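 System: modified S. cerevisiae. Buffer or medium: CSMM-D glucose medium. Incubation: 4 h pre-growth plus 48 h compound exposure, 30 °C. Detection: absorbance (optical density) measured at 615 nm.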

[3] = doxorubicin toxicity protection in MRP-1 cells – H69AR cells, CellTiter-Glo, duplicate, MRP-1 activator project, pilot screen (AID 807;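 active = viability increase at or above a cutoff of the median across tested compounds plus 3 SD, cut at about 8.5% in these data, passing the limit was not always enough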;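 note: compound pretreatment 18-22 h then 72 h combined with doxorubicin; 0% = doxorubicin alone and 100% = vehicle without doxorubicin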); conditions: H69AR viability with doxorubicin, CellTiter-Glo luminescence; at 10 µM; stronger effect = higher value
[4] = viability of HCT116 without oncogenic beta-catenin – human colon tumor cells, pilot screen (AID 823;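 active = cell viability at or below a set limit in both duplicate runs, the limit being the all-compound median minus 4 SD, cut at about 23% in these data, passing the limit was not always enough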;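 note: 0% = wells killed by 20 µM Hyamine and 100% = untreated DMSO cell wells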); conditions: HCT116 beta-catenin knockout viability, CellTiter-Glo, 60 h; at 10 µM; stronger effect = lower value
[5] = viability of PTEN-null HCT116 cells – cell-based, HCT116 clonal line, CellTiter-Glo, pilot screen (AID 824;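 active = viability at or below 27.92% in each of two runs, the all-compound median minus 4 SD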;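 note: 0% = 20 µM Hyamine control and 100% = vehicle cell control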); conditions: HCT116 PTEN-deleted viability, 60 h, at 10 µM, stronger effect = lower value
[6] = RAM pathway blockade in budding yeast – dse1pr::URA3 reporter, 5-FOA selection, pilot screen (AID 869);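 note: 0% = DMSO wells with no growth and 100% = 10 µM 1-NA-PP1 with full growth; RAM network block rescues cells from 5-FOA so hits raise OD615 growth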; conditions: S. cerevisiae dse1pr::URA3 5-FOA growth, OD615, 2 d; at 10 µM; stronger effect = higher value; strain carries analog-sensitive mutant Cbk1 kinase
[7] = RAM signaling pathway blockade in yeast – S. cerevisiae, Pdr1DBD-CYC8 efflux-inhibited sensitized strain, primary screen (AID 1298;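 active = RAM network inhibition above 8.4% in each of two replicates, 3 SD over the compound average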;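 note: 0% = DMSO untreated cells without growth and 100% = 10 µM 1-NA-PP1 full growth; higher means more yeast growth rescued from 5-FOA killing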); conditions: S. cerevisiae cbk1-as DSE1-URA3 strain, 5-FOA growth OD615, 2 d; at 50 µM; stronger effect = higher value

CCc1nccn1S(=O)(=O)c1ccc(OC)c(OC)c1
inactive: growth inhibition [1] -17.4% | growth inhibition [2] -10% | viability increase [3] -0.29% | viability [4] 100% | viability [5] 93.3% | inhibition [6] 1.67% | RAM network inhibition [7] 0.47%

O=C(Cn1ncc2c1-c1ccccc1OC2)Nc1nc2ccccc2s1
inactive: growth inhibition [1] -6.12% | growth inhibition [2] 18.7% | viability increase [3] -6.71% | viability [4] 93.9% | viability [5] 84.5% | inhibition [6] 0.785% | RAM network inhibition [7] -2.15%

CCOC(=O)Cn1c(=O)oc2cc(S(=O)(=O)N3CCN(c4ccccn4)CC3)ccc21
inactive: growth inhibition [1] 10.4% | growth inhibition [2] 6.56% | viability increase [3] -2.64% | viability [4] 96.3% | viability [5] 99.5% | inhibition [6] 0.75% | RAM network inhibition [7] 3.64%

Cc1sc2nc(SCC(=O)NCc3ccco3)[nH]c(=O)c2c1C
inactive: growth inhibition [1] -4% | growth inhibition [2] -4.97% | viability increase [3] -3.92% | viability [4] 106% | viability [5] 101% | inhibition [6] 2.67% | RAM network inhibition [7] 5.12%

COC(=O)c1ccccc1NC(=O)CSc1nccn1C
inactive: growth inhibition [1] -3.94% | growth inhibition [2] 2.94% | viability increase [3] -0.69% | viability [4] 93.1% | viability [5] 92.2% | inhibition [6] 1.27% | RAM network inhibition [7] 2.31%

CCC(CC)C(=O)NCCc1cc2ccc(C)c(C)c2[nH]c1=O
inactive: growth inhibition [1] -14.2% | growth inhibition [2] -21.4% | viability increase [3] -1.66% | viability [4] 103% | viability [5] 96.6% | inhibition [6] 1.66% | RAM network inhibition [7] 2.56%

CCCN(CCC)C(=O)c1ccc2c(c1)N(Cc1ccccc1)C(=O)CS2=O (configuration not stated)
inactive: growth inhibition [1] 2.79% | growth inhibition [2] -7.64% | viability increase [3] -2.62% | viability [4] 88.1% | viability [5] 83.4% | inhibition [6] 0.885% | RAM network inhibition [7] 1.55%

Cc1ccc(S(=O)(=O)Cc2ccc(C(=O)N3CCCC3)o2)cc1
inactive: growth inhibition [1] -4.83% | growth inhibition [2] -13.4% | viability increase [3] -1.75% | viability [4] 99.2% | viability [5] 108% | inhibition [6] 1.19% | RAM network inhibition [7] 4.1%

Cc1ccc(-c2nn(CC(=O)O)c(=O)c3ccccc23)cc1
inactive: growth inhibition [1] -19.3% | growth inhibition [2] -13.9% | viability increase [3] 1.3% | viability [4] 104% | viability [5] 96.2% | inhibition [6] 2.12% | RAM network inhibition [7] 1.1%

COc1cc(OC)c(C2N(c3ccc(Cl)cc3)C(=O)C3CCCN32)cc1OC (configuration not stated)
inactive: growth inhibition [1] -2.8% | growth inhibition [2] -2.08% | viability increase [3] -2.63% | viability [4] 105% | viability [5] 96.7% | inhibition [6] 2.59% | RAM network inhibition [7] 3.82%

CC(C)c1ccc2c(c1)C(=O)NC(C)(C)C2
inactive: growth inhibition [1] -8.81% | growth inhibition [2] -11.3% | viability increase [3] -2.07% | viability [4] 116% | viability [5] 97.8% | inhibition [6] 1.88% | RAM network inhibition [7] 4.27%

CC(=Nc1ccc(C)c(C)c1)C1=C(O)CSC1=O
inactive: growth inhibition [1] 1.08% | growth inhibition [2] -8.17% | viability increase [3] -2.54% | viability [4] 98.1% | viability [5] 90.3% | inhibition [6] 1.67% | RAM network inhibition [7] 4.33%

CCc1cccc(OCC(=O)Nc2ccc(S(=O)(=O)Nc3onc(C)c3C)cc2)c1
inactive: growth inhibition [1] -13.4% | growth inhibition [2] 8.17% | viability increase [3] -1.89% | viability [4] 98.7% | viability [5] 97% | inhibition [6] -0.085% | RAM network inhibition [7] 1.89%

O=C(NCc1ccco1)C1CCN(c2nc3ccccc3n2Cc2ccc(F)cc2)CC1
inactive: growth inhibition [1] -6.36% | growth inhibition [2] -0.175% | viability increase [3] -5.61% | viability [4] 78.1% | viability [5] 73.9% | inhibition [6] 0.41% | RAM network inhibition [7] 7.12%

COC(=O)c1ccc2c(c1)NC(=O)C1CCCN21 (configuration not stated)
inactive: growth inhibition [1] 7.72% | growth inhibition [2] 12.4% | viability increase [3] -0.72% | viability [4] 91.2% | viability [5] 89.8% | inhibition [6] 0.305% | RAM network inhibition [7] -1.29%

CCC(Sc1nncn1C)C(=O)Nc1nnc(-c2ccc(Cl)cc2)s1 (configuration not stated)
inactive: growth inhibition [1] 5.38% | growth inhibition [2] 32.9% | viability increase [3] -2.63% | viability [4] 94.1% | viability [5] 93.5% | inhibition [6] 0.955% | RAM network inhibition [7] 4.37%

Cc1ccc(N2CN=c3s/c(=C\c4ccccn4)c(=O)n3C2)cc1
inactive: growth inhibition [1] -7.53% | growth inhibition [2] 1.19% | viability increase [3] -2.37% | viability [4] 86.8% | viability [5] 98.7% | inhibition [6] -0.31% | RAM network inhibition [7] 3.39%

Cc1ccc(-n2nnc3c(=O)n(CC(=O)N4CCOCC4)cnc32)cc1
inactive: growth inhibition [1] -0.37% | growth inhibition [2] 0.95% | viability increase [3] -1.94% | viability [4] 101% | viability [5] 94.2% | inhibition [6] 1.23% | RAM network inhibition [7] 3.05%

Cc1onc(-c2ccccc2Cl)c1C(=O)NCC1CCCO1 (configuration not stated)
inactive: growth inhibition [1] -0.6% | growth inhibition [2] 3.56% | viability increase [3] -1.44% | viability [4] 88.7% | viability [5] 95.8% | inhibition [6] 1.24% | RAM network inhibition [7] -0.74%

Cc1ccc(Cn2c(CN3CC(C)OC(C)C3)nc3c2c(=O)n(C)c(=O)n3C)cc1 (configuration not stated)
inactive: growth inhibition [1] -5.45% | growth inhibition [2] -10.8% | viability increase [3] -1.28% | viability [4] 96.1% | viability [5] 95.1% | inhibition [6] 2.09% | RAM network inhibition [7] 1.95%

O=C1c2ccccc2CCC1C(O)c1ccccn1 (configuration not stated)
inactive: growth inhibition [1] -8.87% | growth inhibition [2] -15.8% | viability increase [3] -3.89% | viability [4] 95.5% | viability [5] 99.2% | inhibition [6] 2.49% | RAM network inhibition [7] 1.24%

Cc1cc(C)n(-c2ncc(-c3ccccc3)nn2)n1
inactive: growth inhibition [1] -2.83% | growth inhibition [2] 29.2% | viability increase [3] -0.89% | viability [4] 105% | viability [5] 105% | inhibition [6] 0.43% | RAM network inhibition [7] 2.61%

O=C(CN1C(=O)c2ccccc2C1=O)Nc1cccc2cccnc12
inactive: growth inhibition [1] -14.6% | growth inhibition [2] -12.1% | viability increase [3] -1.1% | viability [4] 104% | viability [5] 106% | inhibition [6] 0.36% | RAM network inhibition [7] 5.82%

O=C(Cn1cc2c(n1)CCCC2)NCc1cccnc1
inactive: growth inhibition [1] -1.72% | growth inhibition [2] -0.58% | viability increase [3] -0.86% | viability [4] 102% | viability [5] 101% | inhibition [6] 3.13% | RAM network inhibition [7] 3.68%

COc1ccc(Cl)cc1S(=O)(=O)N1CCN(C)CC1
inactive: growth inhibition [1] 1.3% | growth inhibition [2] -7.12% | viability increase [3] -2.26% | viability [4] 100% | viability [5] 86.8% | inhibition [6] 1.67% | RAM network inhibition [7] 5.97%

COC(=O)c1ccc(CSc2ncn[nH]2)o1
inactive: growth inhibition [1] -2.62% | growth inhibition [2] 3.27% | viability increase [3] 0.51% | viability [4] 94.7% | viability [5] 97.5% | inhibition [6] 0.395% | RAM network inhibition [7] 3.38%

CCCc1nc2c(o1)CC(CC(C)SCC)CC2=O (configuration not stated)
inactive: growth inhibition [1] -7.34% | growth inhibition [2] -1.98% | viability increase [3] -0.4% | viability [4] 101% | viability [5] 98.8% | inhibition [6] 1.36% | RAM network inhibition [7] 5.75%

COc1cc(OC)c(C2Oc3nc(SC)nnc3-c3ccccc3N2C(C)=O)cc1OC (configuration not stated)
inactive: growth inhibition [1] 4.06% | growth inhibition [2] -0.66% | viability increase [3] -4.95% | viability [4] 108% | viability [5] 108% | inhibition [6] 3.23% | RAM network inhibition [7] 1.75%

CC(=O)Oc1ccc(N2C(=O)C3C4C=CC(O4)C3C2=O)cc1 (configuration not stated)
inactive: growth inhibition [1] 14.2% | growth inhibition [2] 27.7% | viability increase [3] -1.46% | viability [4] 92.1% | viability [5] 101% | inhibition [6] 2.19% | RAM network inhibition [7] 0.14%

O=C(OCCNc1ncc(C(F)(F)F)cc1Cl)c1ccc(S(=O)(=O)N2CCOCC2)cc1
inactive: growth inhibition [1] -5% | growth inhibition [2] -18.4% | viability increase [3] -2.03% | viability [4] 88.8% | viability [5] 97.9% | inhibition [6] 1.17% | RAM network inhibition [7] 9.46%

COCCCNC(=O)Cn1cc2c(n1)CCCCC2
inactive: growth inhibition [1] 3.39% | growth inhibition [2] -2.59% | viability increase [3] 0.05% | viability [4] 104% | viability [5] 106% | inhibition [6] -0.6% | RAM network inhibition [7] 4.53%

COc1ccc(C)c(S(=O)(=O)Nc2ccc(OCC(=O)O)cc2)c1
inactive: growth inhibition [1] 2.53% | growth inhibition [2] -4.93% | viability increase [3] -1.41% | viability [4] 99% | viability [5] 102% | inhibition [6] 0.345% | RAM network inhibition [7] -1.4%

O=C(COc1cc(=O)n2c(n1)SCCC2)c1ccccc1
inactive: growth inhibition [1] -6.77% | growth inhibition [2] -2.62% | viability increase [3] -1.08% | viability [4] 102% | viability [5] 92.7% | inhibition [6] 1.56% | RAM network inhibition [7] 1.89%

CCCCCCN=CC1=C(O)C(C(=O)OC)C(C)(C)CC1=O (configuration not stated)
inactive: growth inhibition [1] -10.1% | growth inhibition [2] -3.98% | viability increase [3] 1.15% | viability [4] 95.1% | viability [5] 95.3% | inhibition [6] 0.93% | RAM network inhibition [7] 0.11%

CCc1nc(C)cn1S(=O)(=O)c1cc(C)c(OC)cc1C
inactive: growth inhibition [1] -0.385% | growth inhibition [2] 0.98% | viability increase [3] 0.56% | viability [4] 102% | viability [5] 103% | inhibition [6] 1.69% | RAM network inhibition [7] 12.1%

CCOC(=O)C1CCN(C(c2cccs2)c2sc3nc(C)nn3c2O)CC1 (configuration not stated)
inactive: growth inhibition [1] -2.81% | growth inhibition [2] -7.96% | viability increase [3] -0.58% | viability [4] 105% | viability [5] 99.3% | inhibition [6] 0.905% | RAM network inhibition [7] 3.86%
